# Hits are enriched below; roughly 1.2% of the tested compounds scored in any of these assays.
# Tb hexokinase: blocks Trypanosoma brucei hexokinase 1 activity | recombinant TbHK1, G6PDH-coupled NADH A340 | inhibition, % at 10 µM | hit rate 0.11% among 220,000 | AID 1430;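 active = inhibition of 50% or more in the single-dose primary screen; inactive = inhibition below 50%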
# G6PDH CS: counter-screen for G6PDH assay hits: L. mesenteroides G6PDH inhibition; Purified L. mesenteroides G6PDH, diaphorase/resazurin coupled fluorescence, 45 min; inhibition, % at 5 µM; hit rate 0.12% among 200,000; in the data active = inhibition above about 50%
# HKDC1 inhibitor: blocks human hexokinase HKDC1 activity; inhibition, % at 20 µM; hit rate 0.16% among 340,000; recombinant HKDC1, G6PDH/diaphorase resazurin coupled fluorescence; AID 493160; Q2TB90;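 active = inhibition above about 35% when tested at 20 µM, limit read from the data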;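 note: plate controls were DMSO wells with enzyme for no effect and DMSO wells lacking enzyme for full effect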
# Target sequence (Q2TB90 whole entry, looked up): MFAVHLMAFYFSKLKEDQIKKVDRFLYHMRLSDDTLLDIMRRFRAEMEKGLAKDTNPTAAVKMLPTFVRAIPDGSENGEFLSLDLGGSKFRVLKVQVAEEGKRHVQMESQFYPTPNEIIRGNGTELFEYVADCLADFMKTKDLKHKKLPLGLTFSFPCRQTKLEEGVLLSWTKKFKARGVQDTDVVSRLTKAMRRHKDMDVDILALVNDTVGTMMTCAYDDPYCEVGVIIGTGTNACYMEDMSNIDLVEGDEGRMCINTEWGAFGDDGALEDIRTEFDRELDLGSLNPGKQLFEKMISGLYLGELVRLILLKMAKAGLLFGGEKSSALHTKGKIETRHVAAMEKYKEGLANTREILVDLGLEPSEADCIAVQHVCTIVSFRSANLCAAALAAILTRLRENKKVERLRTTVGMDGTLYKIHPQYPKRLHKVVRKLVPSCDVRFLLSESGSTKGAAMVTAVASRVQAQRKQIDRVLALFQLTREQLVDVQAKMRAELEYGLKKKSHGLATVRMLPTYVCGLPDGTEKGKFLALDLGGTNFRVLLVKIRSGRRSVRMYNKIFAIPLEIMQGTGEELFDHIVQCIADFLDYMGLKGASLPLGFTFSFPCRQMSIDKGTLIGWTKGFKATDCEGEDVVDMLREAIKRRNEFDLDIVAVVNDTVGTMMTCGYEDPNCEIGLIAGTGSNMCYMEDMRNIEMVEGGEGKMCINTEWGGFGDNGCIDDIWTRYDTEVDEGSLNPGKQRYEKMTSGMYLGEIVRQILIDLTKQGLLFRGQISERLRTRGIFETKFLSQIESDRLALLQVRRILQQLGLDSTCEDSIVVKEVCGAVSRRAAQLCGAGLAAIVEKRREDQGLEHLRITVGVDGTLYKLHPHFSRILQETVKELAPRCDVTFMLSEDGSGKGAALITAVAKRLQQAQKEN
#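 test system = in-house recombinant HK5 (HKDC1) enzyme | amount = HKDC1 at 5 µg/mL | control set = DMSO-enzyme wells negative, buffer-substituted wells positive | compound = one dose of 20 µM, 1% DMSO | schedule = reaction time 90 min, room temperature, protected from light | technique = resorufin fluorescence at 613 nm | reagent = glucose with 1 mM ATP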
# Diaphorase inh: inhibits diaphorase or chemically oxidizes, flagging diaphorase assay artifacts | hit rate 0.69% among 190,000 | diaphorase resazurin-to-resorufin fluorescence, NADH, 16 min; bacterial (C. kluyveri) enzyme, not human | inhibition, % at 20 µM;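 active = primary screen inhibition at 20 µM above a set limit, cut at about 50% in these data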;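 note: plate controls were DMSO with full reaction for no effect and wells lacking NADH for full effect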
#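 Benchmarks: positive control wells lacking NADH, neutral wells with DMSO only. System: bacterial diaphorase enzyme (C. kluyveri). Input: 0.14 U/mL diaphorase, enzyme working solution. Detection: resorufin fluorescence, excitation 544 nm, emission 590 nm. Times: 16-min room-temperature incubation before reading.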
# PfG6PD inh: PfG6PD (Plasmodium falciparum) enzyme inhibition | PfGluPho enzyme, NADPH resazurin-diaphorase fluorescence | inhibition, % at 20 µM | hit rate 0.78% among 350,000;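 active = inhibition reaching at least a set limit at 20 µM in the primary screen, cut at about 59% in these data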;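 note: 0% = DMSO wells with substrate and 100% = DMSO wells lacking glucose-6-phosphate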
# HKDC1 act conf2: confirmation of human HKDC1 activators; shares compounds with HKDC1 inhibitor; recombinant HKDC1, G6PDH/diaphorase resazurin fluorescence; hits give low values; inhibition, % at 20 µM; hit rate 14% among 740; AID 504708;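 active = inhibition at or below a set negative limit, negative inhibition meaning the enzyme was activated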
# PfGluPho conf: confirmation of Plasmodium falciparum G6PD inhibitors | AID 504753 | shares compounds with PfG6PD inh | inhibition, % at 20 µM | hit rate 34% among 2,400 | recombinant PfGluPho, NADPH-diaphorase-resazurin fluorescence;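 active = inhibition of at least 50% at 20 µM in any single replicate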;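 note: 0% = DMSO with substrate and 100% = DMSO lacking glucose-6-phosphate substrate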
# Diaphorase 10uM: counter-screen for P. falciparum G6PD inhibitors: diaphorase inhibitors, oxidizers; diaphorase-coupled resazurin reduction, fluorescence, NADPH 10 uM; hit rate 39% among 820; inhibition, % at 20 µM; shares compounds with PfG6PD inh;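 active = average inhibition reaching 50% or more with the compound at 20 µM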;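 note: resorufin red fluorescence formed as diaphorase reduces resazurin using NADPH; 0% = DMSO with enzyme and 100% = DMSO without enzyme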
# Diaphorase 30uM: inhibits diaphorase or oxidizes, flagging false PfG6PD hits; inhibition, % at 20 µM; Diaphorase/resazurin coupled assay, resorufin fluorescence, 30 uM NADPH; hit rate 29% among 820; AID 504863; shares compounds with PfG6PD inh;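 active = inhibition averaging 50% or more, tested at 20 µM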;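 note: 0% = DMSO with enzyme and 100% = DMSO wells lacking diaphorase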
# * hit, by the source's call; . = not tested or not shown; ! = repeats disagree.
SMILES,Tb hexokinase,G6PDH CS,HKDC1 inhibitor,Diaphorase inh,PfG6PD inh,HKDC1 act conf2,PfGluPho conf,Diaphorase 10uM,Diaphorase 30uM
Cc1c(C(=O)c2ccc(Cl)c([N+](=O)[O-])c2)c2ccccn2c1CCC#N,-3,6,1,22,-4,.,.,.,.
COc1ccc(-n2c(C)cc(C(=O)NC3CCCCC3)c2C)cc1,-5,2,-5,0,71*,.,38,.,.
O=C(N/N=C/c1cccc(Oc2ccccc2)c1)c1ccccc1Br,15,0,19,27,89*,.,32,.,.
O=C1C=C(c2c(O)ccc3ccccc23)c2ccccc2C1=O,.,.,93*,.,118*,78,111*,96*,97*
CCOC(=O)C1CCCN(C(=O)Cn2cnc3c2c(=O)n(C)c(=O)n3C)C1 (stereo not drawn),5,1,-10,11,-7,.,.,.,.
O=C(Nc1ccc(N2CCCC2)cc1)c1cccc(-c2cc3ccccc3oc2=O)c1,-10,-21,-40,-27,68*,-25*,58*,-21,-29
Cc1ccc(Cl)cc1NC1=C/C(=N\S(=O)(=O)c2cccs2)c2ccccc2C1=O,-13,54*,36*,30,95*,36,58*,39,41
COc1cccc(NC(=O)N2CCCC2C(=O)NCc2ccc(Cl)cc2)c1 (stereo not drawn),.,.,2,.,-10,.,.,.,.
CC1(C)Cc2c(c(N3CCOCC3)nc3sc(C(=O)N4CCCCC4)c(N)c23)CO1,-19,22,7,31,68*,.,15,.,.
COCOCCn1cc(CN2CCS(=O)(=O)N(Cc3ccc(-c4ccc(F)cc4)cc3)C(CC(C)C)C2=O)nn1 (stereo not drawn),.,.,.,.,22,.,.,.,.
COc1ccc(-c2cc3ccccc3cn2)cc1,.,.,0,.,59*,.,9,.,.
O=C1CC(N2CCN(c3ccc(O)cc3)CC2)C(=O)N1Cc1cccs1 (stereo not drawn),0,6,-2,33,67*,.,19,.,.
Cc1ccc(N=c2ssnc2Cl)cc1,5,-2,-51,21,91*,-44*,43,.,.
Nc1cc(S(=O)(=O)Nc2ccccc2Cl)ccc1N1CCCCC1,.,.,-5,.,67*,.,40,.,.
Cn1nccc1C(=O)N1CCN(c2cccc(C(F)(F)F)c2)CC1,.,.,-3,.,1,.,.,.,.
C=CCn1c(C)cc(C2=NNC(=Nc3ccc(C)cc3)SC2)c1C,-1,2,-8,1,23,.,.,.,.
Fc1ccc(-c2nc3ccc(Cl)cn3c2Cc2ccccc2)cc1,.,.,.,.,81*,.,-5,.,.
CC(C)NC(=O)N(C)C[C@H]1Oc2ccc(NC(=O)c3ccncc3)cc2C(=O)N([C@H](C)CO)C[C@@H]1C,.,.,1,.,39,.,.,.,.
COc1ccc(C2C(Oc3ccccc3)C(=O)N2c2ccc(C)c(C)c2)cc1OC (stereo not drawn),-1,.,0,.,81*,.,23,.,.
CC1=NOC(=O)/C1=C\c1ccc(-c2ccc(Cl)cc2Cl)o1,25,0,54*,13,70*,47,-26,.,.
O=C(/C=C/c1cccs1)Nc1scc(-c2ccccc2)c1C(=O)O,-34,3,81*,16,70*,58,39,.,.
NC(=S)N/N=C/c1c[nH]c2ccccc12,-84,.,-1,.,22,.,.,.,.
CCN(CC)CCNc1cc(C)nc2c1C(=O)C(=O)C=C2N1CCCCC1,-7,51*,45*,.,75*,58,47,.,.
COc1ccc(N=C2C(=S)N(c3ccc(OC)cc3)C(=NS(=O)(=O)c3ccccc3)N2c2ccccc2)cc1,.,.,-69,.,84*,-5,68*,-26,-16
CCOC(=O)CN1C(=O)S/C(=C\c2ccc(-c3cccc(C(=O)O)c3C)o2)C1=O,.,.,4,.,16,.,.,.,.
SMILES,Tb hexokinase,G6PDH CS,HKDC1 inhibitor,Diaphorase inh,PfG6PD inh,HKDC1 act conf2,PfGluPho conf,Diaphorase 10uM,Diaphorase 30uM
CCOC(=O)c1cnc(NCc2ccccc2)nc1C,-8,0,0,8,-17,.,.,.,.
CCOC(=O)c1sc(NC(=O)c2ccncc2)c(C#N)c1C,-11,-3,-15,3,78*,.,45,.,.
C=CCn1c(C)cc(C(=O)CSc2nnc(C3CC3)n2C2CC2)c1C,.,.,-1,.,39,.,.,.,.
COc1cc2c(cc1OC)C(=NO)CCCC2,.,.,.,.,-7,.,.,.,.
COc1ccc2nc(C)cc(SCC(=O)N/N=C/c3c(OC)ccc4ccccc34)c2c1,0,9,13,-2,-5,.,.,.,.
COc1ccc(S(=O)(=O)Nc2cc(SCC(=O)O)c(O)c3ccccc23)cc1,.,.,57*,.,110*,47,96*,43,33
Cc1ccc(NC2=C/C(=N\S(=O)(=O)c3cccs3)c3ccccc3C2=O)c(C)c1,3,52*,40*,20,102*,30,58*,60*,57*
Oc1ccc(/C=N/NC(=S)Nc2cccnc2)c(O)c1,-27,-14,-40,21,-9,15,.,.,.
Cc1cc(C)c(S(=O)(=O)Nc2cc(SCC(=O)O)c(O)c3ccccc23)cc1C,1,35,54*,49,107*,41,98*,52*,39
COc1cccc(C(=O)Nc2nnc(S(=O)(=O)N(C)Cc3ccc(F)cc3)s2)c1,.,.,0,.,80*,.,48,.,.
NC1=C(Br)C(=O)c2ncccc2C1=O,.,.,38*,.,108*,51,86*,78*,74*
Cc1ccc(S(=O)(=O)N2CCOCC2)cc1NC(=O)CN1CCN(c2ccc(O)cc2)CC1,23,3,-11,35,65*,.,23,.,.
CCN(CC)c1ccc(C(=C2C=CC(=[N+](CC)CC)C=C2)c2ccc(N(CC)CC)cc2)cc1,.,.,54*,.,92*,12,85*,35,22
O=C(O)C(Cc1c[nH]c2ccccc12)NS(=O)(=O)c1cccc(Cl)c1Cl (stereo not drawn),.,.,-5,.,-7,.,.,.,.
COc1ccc(CCNC(=O)CSc2nc3ncccc3[nH]2)c(OC)c1,.,.,-4,.,14,.,.,.,.
CC(C)c1nnc(NC(=O)c2cccc(-n3cnnn3)c2)s1,-7,3,-9,4,76*,.,56*,53*,42
Cc1oc2c(c1C(=O)c1ccccc1)C(=O)C(=O)c1ccccc1-2,13,60*,42*,58*,108*,52,101*,90*,91*
C[C@]12c3[nH]c4ccc(Cl)cc4c3CCN1C(=O)[C@@H](CC(=O)NCc1cccc(C(F)(F)F)c1)C[C@@H]2C(=O)N1CCOCC1,.,.,27,.,31,-30,.,.,.

# Assay outcomes deposited in PubChem by several laboratories.
